{"source": "ChEMBL document CHEMBL3351368", "about": "“Biphenyl-4-carboxylic acid [2-(1H-indol-3-yl)-ethyl]-methylamide (CA224), a nonplanar analogue of fascaplysin, inhibits Cdk4 and tubulin polymerization: evaluation of in vitro and in vivo anticancer activity” (J Med Chem, 2014)", "key": {"[1]": {"assay": "Growth inhibition of p53+, pRb+ human NCI-H460 cells after 48 hrs by MTT assay", "assay_type": "functional, cell-based", "settings": "NCI-H460, 48 h", "method_in_brief": "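MTT cell proliferation assay. IC50 (µM) was defined as the concentration giving 50% inhibition of cell growth.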"}, "[2]": {"assay": "Cell cycle arrest in mouse BNL-CL2 cells assessed as accumulation of cells at subG1 phase at IC50 concentration after 48 hrs by flow cytometry (reference value: 0%)", "assay_type": "functional", "method_in_brief": "(§1)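 Normal (BNL CL2) and SV40 large T-antigen transformed (BNL SV A.8) mouse embryonic hepatic cells were treated at IC50 or IC70 concentration for 48 h. Analysis was by FACS, with apoptosis taken as % cells in the sub-G1 peak. Untreated cells served as control.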"}, "[3]": {"assay": "Cell cycle arrest in mouse BNL-SVA.8 cells assessed as accumulation of cells at S phase at IC50 concentration after 48 hrs by flow cytometry (reference value: 23%)", "assay_type": "functional", "method_in_brief": "as §1"}, "[4]": {"assay": "Cell cycle arrest in mouse BNL-SVA.8 cells assessed as accumulation of cells at G2/M phase at IC50 concentration after 48 hrs by flow cytometry (reference value: 13%)", "assay_type": "functional", "method_in_brief": "as §1"}, "NCI-H460": {"system": "NCI-H460", "assay": "Induction of apoptosis in p53+, pRb+ human NCI-H460 cells assessed as fragmented nuclei/distrupted cell membrane after 24 hrs by DAPI staining-based flow cytometry", "assay_type": "functional"}, "[5]": {"assay": "Solubility in phosphate buffered saline", "assay_type": "physicochemical"}, "CYP3A4": {"target": "CYP3A4 (Homo sapiens, UniProt P08684)", "sequence (P08684 whole entry)": "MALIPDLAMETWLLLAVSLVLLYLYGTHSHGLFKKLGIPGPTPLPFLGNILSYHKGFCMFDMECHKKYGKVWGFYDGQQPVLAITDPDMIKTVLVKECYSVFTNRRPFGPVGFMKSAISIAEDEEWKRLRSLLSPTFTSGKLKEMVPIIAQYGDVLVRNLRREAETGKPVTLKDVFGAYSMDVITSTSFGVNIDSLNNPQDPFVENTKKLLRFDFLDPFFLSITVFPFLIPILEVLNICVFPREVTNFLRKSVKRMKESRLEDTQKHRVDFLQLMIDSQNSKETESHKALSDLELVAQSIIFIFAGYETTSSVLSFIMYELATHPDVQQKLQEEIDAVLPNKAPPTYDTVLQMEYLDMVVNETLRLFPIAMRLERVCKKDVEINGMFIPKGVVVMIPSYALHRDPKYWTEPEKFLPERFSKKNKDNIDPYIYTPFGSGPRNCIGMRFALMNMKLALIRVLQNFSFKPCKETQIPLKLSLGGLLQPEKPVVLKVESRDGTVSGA", "assay": "Inhibition of human recombinant CYP3A4 at 10 uM", "assay_type": "ADME"}, "CYP2D6": {"target": "CYP2D6 (Homo sapiens, UniProt P10635)", "sequence (P10635 whole entry)": "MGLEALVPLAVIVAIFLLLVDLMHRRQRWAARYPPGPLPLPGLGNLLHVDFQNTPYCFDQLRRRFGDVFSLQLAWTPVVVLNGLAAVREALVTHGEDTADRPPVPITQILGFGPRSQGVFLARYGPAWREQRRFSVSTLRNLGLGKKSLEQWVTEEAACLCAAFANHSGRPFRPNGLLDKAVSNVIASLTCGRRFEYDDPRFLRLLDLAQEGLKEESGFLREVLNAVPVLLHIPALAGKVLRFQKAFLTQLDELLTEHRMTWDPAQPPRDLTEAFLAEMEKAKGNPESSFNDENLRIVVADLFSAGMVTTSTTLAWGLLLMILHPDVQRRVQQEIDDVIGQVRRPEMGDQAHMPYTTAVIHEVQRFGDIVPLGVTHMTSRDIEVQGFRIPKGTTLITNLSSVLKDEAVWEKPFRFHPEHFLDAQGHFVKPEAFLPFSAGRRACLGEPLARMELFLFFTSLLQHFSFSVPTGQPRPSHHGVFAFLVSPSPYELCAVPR", "assay": "Inhibition of human recombinant CYP2D6 at 10 uM", "assay_type": "ADME"}, "[6]": {"assay": "Displacement of ethidium bromide from closed circular plasmid DNA (unknown origin) by fluorescence quenching assay"}, "[7]": {"assay": "Cell cycle arrest in human WI38 cells assessed as accumulation of cells at G2/M phase by flow cytometry", "assay_type": "functional, cell-based", "settings": "WI-38"}, "LS174T": {"system": "LS174T", "assay": "Reduction cyclin B1 level in p53+, pRb+ human LS 174T cells at IC50 concentration after 24 hrs by Western blot analysis"}}, "note": "pIC50: −log10 of the molar value. Active and inactive are the calls of the source.", "data": [{"smiles": "CN(CCc1c[nH]c2ccccc12)C(=O)c1ccc(-c2ccccc2)cc1", "values": [{"measurement": "pIC50", "setting": "[1]", "value": 5.70}, {"measurement": "Activity", "setting": "[2]", "value": 2, "unit": "%"}, {"measurement": "Activity", "setting": "[3]", "value": 21, "unit": "%"}, {"measurement": "Activity", "setting": "[4]", "value": 14, "unit": "%"}, {"measurement": "Activity", "setting": "NCI-H460", "value": "Dose-dependent effect"}, {"measurement": "solubility", "setting": "[5]", "value": 125, "unit": "µg/mL"}, {"measurement": "inhibition at 10 µM", "setting": "CYP3A4", "value": 50, "unit": "%"}, {"measurement": "inhibition at 10 µM", "setting": "CYP2D6", "value": 14, "unit": "%"}, {"measurement": "inhibition", "setting": "[6]", "value": "inactive"}, {"measurement": "Activity", "setting": "[7]", "value": "Active"}, {"measurement": "inhibition", "setting": "LS174T", "value": "Active"}]}]}
